Series [1] is described as follows: Half life in human liver microsomes at 3 uM preincubated for 5 mins followed by NADPH addition by LC-MS/MS analysis. Format: ADME, microsome. On the technique in general: Microsomes from liver hold many membrane-bound enzymes, among them those of drug oxidation.
Series [2] in a line: Kinetic solubility of the compound in PBS at pH 7.4 at 6.75 to 200 uM after 90 mins by UV absorbance based assay. The class given is physicochemical. To be noted: read-out: Kinetic_solubility.
In series [3] the target is T1, Serine protease hepsin (Homo sapiens, UniProt P05981, D161E/R162K). Description: Inhibition of recombinant C-terminal His10-tagged human Hepsin (R45 to […] residues) D161E/ R162K double mutant expressed in mouse NS0 cells using Boc-QRR-AMC as substrate after 15 mins by automated fluorescence assay. In outline: (§1)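 On-line assay integrated with the flow-synthesis platform: a 20 µL aliquot of each product solution captured automatically, HPLC-purified, then diluted and assayed.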

For series [4], the target named is Urokinase-type plasminogen activator (Homo sapiens, UniProt P00749). Briefly: Inhibition of recombinant C-terminal His10-tagged human uPA (M1 to L431 residues) expressed in mouse NS0 cells using Z-GGR-AMC as substrate after 15 mins by automated fluorescence assay. In outline:
as §1

The target in series [5] is T1, Serine protease hepsin. Description: Inhibition of recombinant C-terminal His10-tagged human Hepsin (R45 to […] residues) D161E/ R162K double mutant expressed in mouse NS0 cells using Boc-QRR-AMC as substrate after 15 mins by manual fluorescence assay.
The target in series [6] is T2, Serine protease hepsin (Homo sapiens, UniProt P05981). Description: Inhibition of hepsin-mediated conversion of Pro-HGF into active form in human Hs578T cells assessed as decrease in MET phosphorylation at 1 to 10 uM preincubated for 30 mins followed by recombinant human pro-HGF addition measured after 30 mins by immunoblot method. Format: cell-based. In outline:
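Hs578T or HCC1937 breast cells incubated with DMSO or inhibitor, then 50 ng/mL recombinant human Pro-HGF added; MET pathway activation (phospho-MET) assessed by immunoblotting.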
In general terms: A western blot detects proteins with antibodies after separation by electrophoresis.

The target in series [7] is Prothrombin (Homo sapiens) (UniProt P00734). Briefly: Inhibition of human thrombin using Z-Gly-Pro-Arg-AMC as substrate at 1 uM after 60 mins by fluorescence spectrophotometric method relative to control. In outline: (§2)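 Panel of ten serine proteases; percent inhibition read at compound concentrations of 1 µM and 10 µM, each value the mean of 2 experiments.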
The target is the same in series [8]. Briefly: Inhibition of human thrombin using Z-Gly-Pro-Arg-AMC as substrate at 10 uM after 60 mins by fluorescence spectrophotometric method relative to control. In outline:
as §2

Series [9] has as its target T3, Cathepsin G (Homo sapiens) (UniProt P08311).
T3 sequence (whole entry): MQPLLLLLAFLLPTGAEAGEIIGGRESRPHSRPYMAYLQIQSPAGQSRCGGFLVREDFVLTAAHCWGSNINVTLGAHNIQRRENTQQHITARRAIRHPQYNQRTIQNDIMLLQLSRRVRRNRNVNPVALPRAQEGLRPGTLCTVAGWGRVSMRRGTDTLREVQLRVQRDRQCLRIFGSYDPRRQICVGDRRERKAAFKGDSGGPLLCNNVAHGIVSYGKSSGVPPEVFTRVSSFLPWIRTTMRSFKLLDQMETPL
Briefly: Inhibition of human cathepsin G using Suc-Ala-Ala-Pro-Phe-AMC as substrate at 1 uM after 30 mins by fluorescence spectrophotometric method relative to control. In outline: as §2

Series [10] addresses T3, Cathepsin G (Homo sapiens). Description: Inhibition of human cathepsin G using Suc-Ala-Ala-Pro-Phe-AMC as substrate at 10 uM after 30 mins by fluorescence spectrophotometric method relative to control. In outline:
as §2

For another series, the target named is Tryptase (Homo sapiens) (UniProt Q9BZJ3+Q15661+Q9NRR2). Description: Inhibition of recombinant full length human tryptase usingZ-Gly-Pro-Arg-AMC as substrate at 10 uM after 60 mins by fluorescence spectrophotometric method relative to control. Format: protein assay. In outline: as §2
The target of series [11] is Plasma kallikrein (Homo sapiens) (UniProt P03952). Briefly: Inhibition of human plasma kallikrein using H-D-Pro-Phe-Arg-pNA as substrate at 1 uM after 30 mins by spectrophotometric method relative to control. In outline:
as §2

The target in series [12] is Coagulation factor X (Homo sapiens) (UniProt P00742). Description: Inhibition of factor 10a (unknown origin) at 10 uM after 15 mins by fluorescence assay relative to control. In outline:
as §2

Series [13] has as its target T4, Hepatocyte growth factor activator serine protease (Homo sapiens) (UniProt Q04756).
T4 sequence (whole entry): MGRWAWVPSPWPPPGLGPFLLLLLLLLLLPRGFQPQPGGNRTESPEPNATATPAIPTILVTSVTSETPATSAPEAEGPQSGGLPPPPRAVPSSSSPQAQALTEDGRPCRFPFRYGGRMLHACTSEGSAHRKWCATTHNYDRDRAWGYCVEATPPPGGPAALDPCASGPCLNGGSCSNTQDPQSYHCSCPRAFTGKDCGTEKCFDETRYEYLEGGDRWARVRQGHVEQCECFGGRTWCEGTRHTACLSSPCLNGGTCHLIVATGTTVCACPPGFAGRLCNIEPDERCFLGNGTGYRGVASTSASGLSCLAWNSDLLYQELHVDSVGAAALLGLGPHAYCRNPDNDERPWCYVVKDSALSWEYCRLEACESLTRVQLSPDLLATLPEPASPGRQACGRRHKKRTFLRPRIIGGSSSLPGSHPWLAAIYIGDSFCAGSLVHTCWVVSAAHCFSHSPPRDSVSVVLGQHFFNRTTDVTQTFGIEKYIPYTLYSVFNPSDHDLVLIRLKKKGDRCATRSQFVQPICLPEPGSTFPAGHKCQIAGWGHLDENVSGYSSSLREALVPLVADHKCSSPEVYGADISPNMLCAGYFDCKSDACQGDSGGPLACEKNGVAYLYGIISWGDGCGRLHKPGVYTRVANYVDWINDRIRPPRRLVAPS
Briefly: Inhibition of C-terminal 10-His tagged recombinant human HGFA (Gln36 to Ser655 residues) expressed in mouse […] cells 10 uM after 15 mins by fluorescence assay relative to control. The class given is cell-based.

Series [14] concerns the target T2, Serine protease hepsin. Description: Inhibition of doxycycline induced hepsin-mediated conversion of Pro-HGF into active form in human MCF10A cells assessed as decrease in MET phosphorylation (Tyr1243/1245) at 1 to 10 uM preincubated for 30 mins followed by recombinant human pro-HGF addition measured after 30 mins by immunoblot method. Format: cell-based. In outline: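 Dox-induced MCF10A-Indu20-hepsin cells given DMSO or inhibitor for 30 min, then 50 ng/mL recombinant human Pro-HGF; MET phosphorylation (Tyr1243/1245) detected by immunoblotting.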

Series [15] addresses T2, Serine protease hepsin. Briefly: Inhibition of doxycycline induced hepsin-mediated loss of desmosomal junctions in human MCF10A cells at 1 to 10 uM preincubated for 30 mins followed by doxycycline addition measured after 6 hrs by desmoglein 2 staining-based confocal immunofluorescence microscopic analysis. The class given is cell-based. In outline: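 MCF10A-Indu20-hepsin cells on coverslips pretreated 30 min with 1 or 10 µM compound or DMSO, then 100 ng/mL Dox for 6 h. Desmoglein 2 immunofluorescence: continuous pericellular staining scored positive, discontinuous or absent scored negative. Cells counted in 10 fields per treatment across three biological replicates; reported as percentages.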

Series [16] in a line: Chromatographic hydrophobicity index, log D of the compound at pH 7 by HPLC/UV analysis. Conditions: buffer. Format: physicochemical.

Converted amounts (≈) assume the structure as drawn. The source made the active and inactive calls. The calls are words filed in the database; no cut-off is given here.

One may read the half-life as how long it takes for the measured level to halve. As a reminder, the IC50 is the concentration that gives 50% inhibition. As a reminder, the inhibition is the change of the read-out against control, counted positive when it falls. One may read the chromatographic logD as a lipophilicity value derived from retention on a column. The low end stands for a more hydrophilic compound, the high end for a more lipophilic compound.

Sequence of Plasma kallikrein (Homo sapiens) (P03952 20-390 limits assumed): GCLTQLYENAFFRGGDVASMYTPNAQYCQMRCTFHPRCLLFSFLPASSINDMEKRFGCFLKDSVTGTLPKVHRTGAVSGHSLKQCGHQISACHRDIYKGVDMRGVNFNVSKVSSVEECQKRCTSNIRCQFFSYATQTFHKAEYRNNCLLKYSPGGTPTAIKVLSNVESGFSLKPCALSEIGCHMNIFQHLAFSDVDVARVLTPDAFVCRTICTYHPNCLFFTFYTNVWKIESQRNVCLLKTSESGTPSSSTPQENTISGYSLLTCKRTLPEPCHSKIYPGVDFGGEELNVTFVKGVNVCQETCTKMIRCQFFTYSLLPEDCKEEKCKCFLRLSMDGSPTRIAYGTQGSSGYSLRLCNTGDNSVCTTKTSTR
Sequence of Plasma kallikrein (Homo sapiens) (P03952 391-638 limits assumed): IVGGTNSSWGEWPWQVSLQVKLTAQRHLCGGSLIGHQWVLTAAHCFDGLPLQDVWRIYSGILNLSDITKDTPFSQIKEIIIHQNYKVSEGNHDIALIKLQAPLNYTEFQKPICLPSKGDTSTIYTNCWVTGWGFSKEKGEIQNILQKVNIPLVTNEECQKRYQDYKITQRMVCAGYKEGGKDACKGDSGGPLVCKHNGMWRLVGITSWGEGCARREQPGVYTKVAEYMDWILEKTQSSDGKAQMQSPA
T2 sequence (P05981 1-162 limits assumed): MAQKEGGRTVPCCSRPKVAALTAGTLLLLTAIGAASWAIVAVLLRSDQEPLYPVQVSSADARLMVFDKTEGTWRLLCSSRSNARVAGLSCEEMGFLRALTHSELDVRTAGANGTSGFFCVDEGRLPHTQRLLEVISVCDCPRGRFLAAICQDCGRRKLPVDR
T2 sequence (P05981 163-417 limits assumed): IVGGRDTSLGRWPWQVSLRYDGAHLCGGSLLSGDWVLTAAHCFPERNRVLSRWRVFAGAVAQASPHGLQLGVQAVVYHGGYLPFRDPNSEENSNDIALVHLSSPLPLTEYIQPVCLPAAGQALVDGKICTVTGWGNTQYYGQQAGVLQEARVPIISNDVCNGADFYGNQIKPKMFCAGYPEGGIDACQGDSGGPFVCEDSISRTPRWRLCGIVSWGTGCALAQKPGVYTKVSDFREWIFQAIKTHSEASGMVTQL
Sequence of Coagulation factor X (Homo sapiens) (P00742 41-179 limits assumed): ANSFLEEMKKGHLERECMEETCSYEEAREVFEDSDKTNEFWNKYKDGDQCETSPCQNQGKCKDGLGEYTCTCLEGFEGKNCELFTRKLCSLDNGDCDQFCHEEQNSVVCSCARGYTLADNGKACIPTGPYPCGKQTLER
Sequence of Coagulation factor X (Homo sapiens) (P00742 235-488 limits assumed): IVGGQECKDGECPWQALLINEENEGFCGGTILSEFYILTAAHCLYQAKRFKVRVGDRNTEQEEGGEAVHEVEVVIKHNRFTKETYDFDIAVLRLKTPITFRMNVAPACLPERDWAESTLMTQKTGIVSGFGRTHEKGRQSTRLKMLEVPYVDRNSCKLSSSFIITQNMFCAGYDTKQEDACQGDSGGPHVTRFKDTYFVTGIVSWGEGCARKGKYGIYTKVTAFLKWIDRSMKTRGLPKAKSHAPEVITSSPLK

In series [1], `N=C(N)c1ccc(NC(=O)[C@H](NS(=O)(=O)c2ccc(F)cc2)C2CCCCC2)cc1` gave a half-life at 3 µM of 16 min. The solubility kinetic at 1.5 h in [2] was determined as 200 µM (≈ 86.5 µg/mL). In addition, the IC50 at Serine protease hepsin [3] was 90 nM; in [4] it was over 14000 nM; on Serine protease hepsin [5], 190 nM. For the same molecule, the inhibition entry at Serine protease hepsin [6] is “Active”. The inhibition in [7] is under 10%; in series [8] it was 10%; in series [9] it was under 10%; in series [10], under 10%; at Tryptase (Homo sapiens), 91%; in series [11] it was 12%. Besides, the values for the inhibition in series [12] and in [13] were under 10% and 24%, respectively.
The molecule `Cc1ccc(S(=O)(=O)N[C@@H](C(=O)Nc2ccc(C(=N)N)cc2)c2ccccc2)cc1` registered a half-life at 3 µM in series [1] of 53 min. The solubility kinetic at 1.5 h in [2] is over 200 µM. Further, the IC50 at Serine protease hepsin [5] stood at 22 nM. Moreover, the inhibition result on Serine protease hepsin [14], on Serine protease hepsin [6] and on Serine protease hepsin [15] was “Active” in each case. In addition, the inhibition in series [7] was under 10%; in [8], 44%; in series [9], under 10%; in [10], under 10%; at Tryptase (Homo sapiens), 80%; in [11], 34%. For the same molecule, the values for the inhibition in series [12] and in series [13] were under 10% and 24%, respectively.
For `Cc1ccc(S(=O)(=O)N[C@@H](C(=O)Nc2ccc(C(=N)N)cc2)C2CCCCC2)cc1`, in [1], the half-life at 3 µM turned out to be 89 min. In addition, the solubility kinetic at 1.5 h in series [2] is over 200 µM. Also, the IC50 on Serine protease hepsin [3] is 33 nM; in [4] it was 4400 nM; on Serine protease hepsin [5] it was 38 to 70 nM. In series [16], this molecule returned a chromatographic logD of 1.3. Moreover, the inhibition entry on Serine protease hepsin [6] is “Active”. Moreover, the inhibition was 11% in [7]; 12% in series [8]; under 10% in series [9]; under 10% in [10]; 98% at Tryptase (Homo sapiens); under 10% in series [11]. The inhibition in series [12] is under 10%; in series [13], 22%.

These data come from ChEMBL document CHEMBL4118144, “Design, Synthesis, and Testing of Potent, Selective Hepsin Inhibitors via Application of an Automated Closed-Loop Optimization Platform” (J Med Chem, 2018).
